Measured values from different studies.
Lines come from different studies, so protocols differ.
BAZ2A bromodomain: Bromodomain adjacent to zinc finger domain protein 2A, bromodomain (BAZ2A, Homo sapiens, UniProt Q9UIF9)
RET: Proto-oncogene tyrosine-protein kinase receptor Ret (RET, Homo sapiens, UniProt P07949)
LATS2: Serine/threonine-protein kinase LATS2 (LATS2, Homo sapiens, UniProt Q9NRM7)
Nos2: Nitric oxide synthase, inducible (Nos2, Mus musculus, UniProt P29477)
CIT: Citron Rho-interacting kinase (CIT, Homo sapiens, UniProt O14578)

The ΔTm of C[S+]([O-])c1ccc(-c2nc(-c3ccncc3)c(-c3ccc(F)cc3)[nH]2)cc1 (stereo not shown) is reported as -0.19 °C (BAZ2A bromodomain; thermal stability; DSF; 10 µM).
O=C(NCc1cccnc1-n1cnc2ccccc21)c1ccc2[nH]c(=O)[nH]c2c1 has a remaining activity of 90.8% (RET; enzyme activity; inhibitor; radiometric; 10 µM).
The inhibition of O=C(CCCCCCCCc1ccc(O)c(O)c1)c1c(O)cccc1O is reported as 90.9% (Bifunctional epoxide hydrolase 2 (EPHX2, Homo sapiens, UniProt P34913); enzyme activity; inhibitor; fluorescence; 100 µM).
For Cn1cnc(Br)c1C1=CN(c2ncnc3[nH]cnc23)CCS1, the inhibition was 83.8% (LATS2; enzyme activity; inhibitor; radiometric; 2 µM).
The inhibition of O=c1cc(CCl)occ1O is reported as > 40% (Nos2; enzyme activity; inhibitor; 1 mM).
Oc1ccc(-c2nc(-c3ccncc3)c(-c3ccc(F)cc3)[nH]2)cc1 gave a ΔTm of 0.16 °C (BAZ2A bromodomain; thermal stability; DSF; 10 µM).
The remaining activity of CN1CCc2cc(Nc3ncc(C4CC4)c(NCCCNC(=O)C4CCC4)n3)ccc2C1 is reported as 3% (MAP/microtubule affinity-regulating kinase 4 (MARK4, Homo sapiens, UniProt Q96L34); enzyme activity; inhibitor; radiometric; 1 µM).
COc1cc2ncnc(Nc3ccc(Oc4ccccc4)c(C)c3C)c2cc1OC has an inhibition of 3% (Tyrosine-protein kinase JAK2 (JAK2, Homo sapiens, UniProt O60674); enzyme activity; inhibitor; 1 µM).
For COCC(=O)Nc1cc(C(=O)NCCc2cnn(C)c2)cc2ncn(CCc3ccccc3)c12, the remaining activity was 109% (RET; enzyme activity; inhibitor; radiometric; 10 µM).
Cc1cc2c(cc1N1C(=O)c3cccc4c(Cl)ccc(c34)C1=O)n(C)c(=O)n2C has a ΔTm of 0 °C (BAZ2A bromodomain; thermal stability; DSF; 10 µM).
O=C(O)c1ncccc1O gave an inhibition of > 40% (Nos2; enzyme activity; inhibitor; 1 mM).
With COc1cc(-c2cc(-c3ccc(N4CCNCC4)cc3)cnc2C)cc(OC)c1OC the inhibition was 1% (LATS2; enzyme activity; inhibitor; 0.1 µM).
N#Cc1ccc(/C=C/CN(CC[C@H](N)C(=O)O)C[C@H]2O[C@@H](n3cnc4c(N)ncnc43)[C@H](O)[C@@H]2O)cc1 has an activity vs control of 67% (Phenylethanolamine N-methyltransferase (PNMT, Homo sapiens, UniProt P11086); enzyme activity; inhibitor; 10 µM).
The remaining activity of COCC(=O)Nc1cc(C(=O)N(C)CCc2c(C)n[nH]c2C)c2c(c1)ncn2Cc1ccc(F)cc1 is reported as 118% (RET; enzyme activity; inhibitor; radiometric; 0.1 µM).
The remaining activity of CCCOc1ccc(OC)c(F)c1C(=O)c1ccc(C(=O)N[C@@H]2CNC[C@H]2NC(=O)c2ccc3[nH]ncc3c2)cc1 is reported as 41% (RET; enzyme activity; inhibitor; 0.75 µM).
The remaining activity of Cc1ccc(C(=O)Nc2ccc(CN3CCN(C)CC3)c(C(F)(F)F)c2)cc1C#Cc1cnc2cccnn12 is reported as 64% (CIT; enzyme activity; inhibitor; 23.5 nM).
NS(=O)(=O)c1ccc(Nc2nc(-c3ccc(F)cc3)c3ccccc3n2)cc1 gave a remaining binding of 71% (BAZ2A bromodomain; binding; competition with immobilised ligand; 1 µM).
O=C(Nc1ccc(NC(=O)c2ccco2)cc1C(F)(F)F)Nc1ccc(NC(=O)c2ccco2)cc1C(F)(F)F has a remaining activity of 123% (RET; enzyme activity; inhibitor; radiometric; 0.1 µM).
With Cc1nn(C)c2ncc(C(=O)NC(=O)Nc3ccc(F)c(C(F)(F)F)c3)cc12 the inhibition was < 10% (C-C chemokine receptor type 4 (CCR4, Homo sapiens, UniProt P51679); ligand displacement; radioligand; 10 µM).
For CC(C)[C@@H]1NC(=O)[C@@H]2CCCN2C(=O)[C@H](Cc2ccccc2)NC(=O)CSC[C@@H](C(=O)N[C@@H](Cc2ccc(O)cc2)C(N)=O)NC(=O)[C@H](Cc2c[nH]c3ccccc23)NC(=O)[C@H](CCCCN)NC(=O)[C@H](Cc2ccccc2)N(C)C(=O)[C@H](Cc2ccccc2)NC1=O, the kon was 71000 M⁻¹ s⁻¹ (Stimulator of interferon genes protein (STING1, Homo sapiens, UniProt Q86WV6, H232R); binding; SPR).
COc1ccc(OC)c(NC(=O)Nc2cc(OC)c3nc(NC(=O)c4ccccc4)sc3c2)c1 has a remaining activity of 94.4% (RET; enzyme activity; inhibitor; radiometric; 10 µM).
With C=C(F)[C@](N)(CCCCN)C(=O)O the KI (inactivation) was 620 µM (Lysine decarboxylase (Hafnia alvei, UniProt P05033); enzyme activity; inhibitor; absorbance).
CC(=O)c1cccc(NC(=O)Cc2csc(NC(=O)Nc3cccc(Cl)c3)n2)c1 gave a remaining activity of 116% (RET; enzyme activity; inhibitor; radiometric; 0.1 µM).
The inhibition of CCN(c1cc(C#CCN2CCOCC2)cc(C(=O)NCc2c(C)cc(C)[nH]c2=O)c1C)[C@H]1CC[C@H](N(C)CCOC)CC1 is reported as 98% (Histone-lysine N-methyltransferase EZH1 (EZH1, Homo sapiens, UniProt Q92800); enzyme activity; inhibitor; 1 µM).
With O=C(COc1ccc(Cl)cc1C(=O)Nc1ccccc1)Nc1cc(Cl)ccc1-n1cncn1 the remaining activity was 111% (RET; enzyme activity; inhibitor; radiometric; 10 µM).
The ΔTm of Cc1cnc(Nc2ccc(OCCN3CCCC3)cc2)nc1Nc1cccc(S(=O)(=O)NC(C)(C)C)c1 is reported as 0.24 °C (Histone-lysine N-methyltransferase ASH1L (ASH1L, Homo sapiens, UniProt Q9NR48); thermal stability; DSF; 10 µM).
CCn1cc(C(=O)Nc2cccc(O)c2)c(=O)c2cc(F)c(N3CCN(C(C)=O)CC3)cc21 has a remaining activity of 90.9% (RET; enzyme activity; inhibitor; radiometric; 0.1 µM).
With Nc1ncnc2occ(-c3ccc(NC(=O)Nc4cc(C(F)(F)F)ccc4F)cc3)c12 the remaining signal was 1.3% (CIT; cell-free assay; inhibitor; 20 µM).
